Results on 17 compounds are retold here after ChEMBL document CHEMBL1122532, “[(Aminomethyl)aryloxy]acetic acid esters. A new class of high-ceiling diuretics. 2. Modifications of the oxyacetic side chain” (J Med Chem, 1984).

The test system of data set [1] is Rattus norvegicus. Description: Oral dose necessary to produce an excretion of 2 mequiv of Na+/kg in the rat urine in the 4-h period after peroral administration; Inactive. As to conditions: in vivo. Format: ADME, organism-based. The procedure, abridged: (§1)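 Rats dosed orally. Urinary Na⁺ was measured over the 4 h after dosing. ED₂ is the oral dose (mg/kg) giving excretion of 2 mequiv Na⁺/kg in that period.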

In data set [2] the test system is Rattus norvegicus. Description: Oral dose necessary to produce an excretion of 2 mequiv of Na+/kg in the rat urine in the 4-h period after peroral administration. As to conditions: in vivo. Format: ADME, organism-based. The procedure, abridged: as §1
Data set [3] is filed under the species Canis familiaris. Description: Relative amount of acid ([4-(3-Aminomethyl-4-hydroxy-benzoyl)-2,3-dichloro-phenoxy]-acetic acid;) appearing in dog plasma was reported. It is filed as functional, Canis lupus familiaris.
The test system of data set [4] is frog. Briefly: Dose required for 50% inhibition of chloride transport in frog cornea was evaluated; No inhibition. Format: functional, tissue-based.
In data set [5] the test system is Canis familiaris. Briefly: Oral dose in mg/kg necessary to produce an excretion of 5 mequiv of Na+/kg in the dog urine during 6-h period after dosing. As to conditions: in vivo.
Data set [6] in a line: Dose required for 50% inhibition of chloride transport in frog cornea was evaluated. Format: functional.
For data set [7], the system named is Rattus norvegicus. Description: Oral dose necessary to produce an excretion of 2 mequiv of Na+/kg in the rat urine in the 4-h period after peroral administration; inactive. Format: ADME, organism-based. The conditions noted are these: in vivo. The procedure, abridged:
as §1

Each structure is given as a SMILES string. Active and inactive are the calls of the source. The rule behind the calls is not given here.

`COc1ccc(C(=O)c2ccc(O)c(CN)c2)c(Cl)c1Cl.Cl`: the ED2 result in data set [1] is listed as “Not Active”. Consider `Cl.NCc1cc(C(=O)c2ccc(OCCO)c(Cl)c2Cl)ccc1O`, for which, in data set [2], the ED2 turned out to be 1 mg/kg. This compound registered a Relative amount in data set [3] of 13%. Moreover, the Inhibition result in data set [4] was “inactive”. Also, the ED5 in data set [5] is 5.5 mg/kg. On to `CCOC(=O)COc1ccc(C(=O)c2ccc(O)c(CN)c2)c(Cl)c1Cl.Cl`, for which, in data set [2], the ED2 is 2.5 mg/kg. The same compound showed a Relative amount in data set [3] of 100%. In data set [6], this compound showed an IC50 of 14.6 µM. Moreover, the ED5 in data set [5] worked out at 1 mg/kg. In the case of `CCOC(=O)c1ccc(Oc2ccc(O)c(CN)c2)c(Cl)c1Cl.Cl`, the ED2 entry in data set [1] is on record as “Not Active”. Take `CCOC(=O)CCCOc1ccc(Oc2ccc(O)c(CN)c2)c(Cl)c1Cl.Cl`: the ED2 in data set [2] came out at 13.5 mg/kg.

Turning to `CCOC(=O)CSc1ccc(Oc2ccc(O)c(CN)c2)c(Cl)c1Cl.Cl`, in data set [2], the ED2 was determined as 1.22 mg/kg.

On to `CCOC(=O)Cc1ccc(Oc2ccc(O)c(CN)c2)c(Cl)c1Cl.Cl`, for which the ED2 in data set [2] was found to be 21.5 mg/kg. Turning to `Cl.N#CCOc1ccc(C(=O)c2ccc(O)c(CN)c2)c(Cl)c1Cl`, the ED2 entry in data set [1] is on record as “Not Active”. In the case of `CCOC(=O)C(C)Oc1ccc(C(=O)c2ccc(O)c(CN)c2)c(Cl)c1Cl.Cl` (stereo unspecified), the ED2 in data set [2] was found to be 19.5 mg/kg. `Cl.NCc1cc(C(=O)c2ccc(OCC(=O)O)c(Cl)c2Cl)ccc1O`: in data set [1], the ED2 result was “Not Active”. The IC50 in data set [6] was found to be 8.4 µM. The ED5 in data set [5] came to 0.71 mg/kg.

For `Cl.NCCOc1ccc(C(=O)c2ccc(O)c(CN)c2)c(Cl)c1Cl`, the ED2 in data set [2] worked out at 16.2 mg/kg. This compound yielded a Relative amount in data set [3] of 25%. Also, the Inhibition result in data set [4] was “inactive”. In addition, the ED5 in data set [5] was determined as 8 mg/kg. On to `CCOC(=O)C(C)(C)Oc1ccc(C(=O)c2ccc(O)c(CN)c2)c(Cl)c1Cl.Cl`, for which the ED2 entry in data set [7] is “Not Active”.

For the compound `Cl.NCc1cc(C(=O)c2ccc(OCC(N)=O)c(Cl)c2Cl)ccc1O`, the ED2 in data set [2] was 17 mg/kg. The same compound showed a Relative amount in data set [3] of 67%. This compound also yielded an IC50 in data set [6] of 16.5 µM. Further, the ED5 in data set [5] was 0.7 mg/kg. For `CCOC(=O)C1Cc2cc(C(=O)c3ccc(O)c(CN)c3)c(Cl)c(Cl)c2O1` (stereo unspecified), in data set [2], the ED2 is 0.11 mg/kg.

With `CCOC(=O)CCc1ccc(Oc2ccc(O)c(CN)c2)c(Cl)c1Cl.Cl`, in data set [2], the ED2 is 10.7 mg/kg. For the compound `CCOC(=O)COc1ccc(Oc2ccc(O)c(CN)c2)c(Cl)c1Cl.Cl`, in data set [2], the ED2 was 0.8 mg/kg. The same measure, in the same setting: under `CC(=O)COc1ccc(C(=O)c2ccc(O)c(CN)c2)c(Cl)c1Cl.Cl` stands 28.5 mg/kg.
